Source: publication PMC4467241 (Clinical Pharmacology in Drug Development, 2014)
Read-outs that look alike come from different tables or passages of the source. Marks after values point to notes of the source that are not given here.

Legend:
OATP1B3 [1] = settings: stated in introduction, no reference given; cited from earlier work
OAT3 [2] = settings: stated in introduction, no reference given; cited from earlier work
OAT3 [3] = settings: stated in introduction, no reference given; cited from earlier work; remark: listed apart in the source
[4] = cited from earlier work
[5] = tested on: organic cation transporter (OCT)2; settings: stated in introduction, no reference given; cited from earlier work
OATP1B3 [6] = settings: stated in introduction, no reference given; cited from earlier work; remark: listed apart in the source
[7] = no reference given, cited from earlier work; for Apparent clearance: prior studies
OATP1B1 = settings: read-out: IC50 (OATP1B1 inhibition); weak inhibitor; no reference given; cited from earlier work
[8] = Steady-state plasma pharmacokinetics of apremilast alone; format: in vivo, human; settings: for CLss/F / Cmin: steady-state
Summary of the method: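 Test compound was given at 30 mg Q12h for 12 doses, with a single co-drug dose added on Day 8. Citrated plasma was sampled predose and at 0.5–12 h after the morning dose on Days 7 and 8, then assayed by liquid-liquid extraction LC–MS/MS. Noncompartmental AUC0–τ and Cmax were derived, with ANOVA on log values (treatment fixed, subject random), geometric-mean ratio with 90% CI, and Hodges–Lehmann tmax.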

[9] = tested on: organic anion transporter (OAT)1; settings: stated in introduction, no reference given; cited from earlier work
[10] = tested on: organic anion transporting polypeptide (OATP)1B1; settings: stated in introduction, no reference given; cited from earlier work
MRP3 = settings: read-out: IC50 (MRP3 inhibition); weak inhibitor; no reference given; cited from earlier work
MRP2 = settings: in vitro, no reference printed, cited from earlier work
P-glycoprotein (P-gp) [11] = settings: in vitro; cited from earlier work
P-glycoprotein (P-gp) [12] = settings: read-out: IC50 (P-gp inhibition); in vitro, weak inhibitor; cited from earlier work
MRP4 = settings: stated in introduction, no reference given; cited from earlier work
OAT1 = settings: read-out: IC50 (OAT1 inhibition); weak inhibitor; no reference given; cited from earlier work
OCT2 = settings: stated in introduction, no reference given; cited from earlier work
BCRP = settings: in vitro, no reference printed, cited from earlier work
[13] = tested on: breast cancer resistance protein (BCRP); settings: stated in introduction, no reference given; cited from earlier work
[14] = tested on: multidrug resistance protein (MRP)1; settings: stated in introduction, no reference given; cited from earlier work
[15] = format: in vivo, human
Summary of the method: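 Heparinised plasma was taken predose and at 0.5–48 h, spun within 30 min and stored at −70 °C. Parent and metabolite were measured by SPE LC–MS/MS; noncompartmental AUC, with ANOVA on log values giving geometric-mean ratio and 90% CI.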

[16] = healthy subjects, Apremilast 30 mg BID; cited from earlier work
[17] = Apremilast 30 mg Q12H alone (Day 7), plasma, N = 15, arithmetic mean (SD)
[18] = both, human, plasma, oral, 30 mg
[19] = 7-OH MTX in plasma after MTX 10 mg oral + Apremilast 30 mg Q12H (Day 8), N = 1
[20] = 7-OH MTX in plasma after MTX 10 mg oral alone (Day 1), N = 1
[21] = 7-OH MTX in plasma after MTX 12.5 mg oral + Apremilast 30 mg Q12H (Day 8), N = 1
[22] = 7-OH MTX in plasma after MTX 12.5 mg oral alone (Day 1), N = 1
[23] = 7-OH MTX in plasma after MTX 17.5 mg oral + Apremilast 30 mg Q12H (Day 8), N = 1
[24] = 7-OH MTX in plasma after MTX 17.5 mg oral alone (Day 1), N = 1
[25] = 7-OH MTX in plasma, ANOVA, N = 15
[26] = 7-OH MTX in plasma, all dose groups, N = 15, acceptance range 80–125%

## CCOc1cc([C@@H](CS(C)(=O)=O)N2C(=O)c3cccc(NC(C)=O)c3C2=O)ccc1OC [APR, apremilast]
OATP1B3 [1]
  Substrate of OATP1B3: not a substrate
OAT3 [2]
  Inhibition of OAT3: does not inhibit
OAT3 [3]
  Substrate of OAT3: not a substrate
[4]; in humans
  Oral bioavailability: ~73%
[4]; orally administered
  Excreted unchanged in urine: less than 3%
[5]
  Substrate of OCT2: not a substrate
OATP1B3 [6]
  Inhibition of OATP1B3: does not inhibit
[7]; healthy volunteer studies, Apremilast administered BID
  Time by which steady-state is achieved: ≤ 36 h
[7]; in healthy subjects
  Apparent clearance: ~10 L/h
[7]; in patients
  Apparent clearance: 8.7 L/h
OATP1B1
  IC50: > 10 µM
[8]; Apremilast 30 mg Q12H + MTX (Day 8), plasma, N = 13, arithmetic mean, excludes data with R^2 < 0.9
  CLss/F: 156 ^b (86.3) mL/min
[8]; Apremilast 30 mg Q12H + MTX (Day 8), plasma, N = 15, arithmetic mean (SD)
  Cmin: 242 (153) ng/mL
[8]; [17]
  CLss/F: 153 (78.6) mL/min
  Cmin: 248 (153) ng/mL
[8]; apremilast in plasma, 30 mg Q12H, N = 15, Hodges–Lehmann
  tmax median difference (“APR + MTX” − “APR”): 0 ^c hr
[8]; apremilast in plasma, 30 mg Q12H, N = 15, acceptance range 80–125%
  Cmax ratio of geometric means (“methotrexate + apremilast”/“apremilast”): 95.00
[8]; apremilast in plasma, 30 mg Q12H, acceptance range 80–125%
  AUC0–τ ratio of geometric means (“methotrexate + apremilast”/“apremilast”): 99.30
[8]; apremilast in plasma, ANOVA
  Intra-subject CV% of AUC0–τ: 9.66%
[8]; apremilast in plasma, ANOVA, N = 15
  Intra-subject CV% of Cmax: 12.07%
[8]; apremilast with versus without methotrexate
  90% CI for Cmax and AUCtau versus FDA acceptance range of 80–125%: within the acceptance range for equivalency
[8]; [18]
  AUC: 4110 ng·h/mL
  Cmax: 584 ng/mL
  tmax: 2 h
[9]
  Substrate of OAT1: not a substrate
[10]
  Substrate of OATP1B1: not a substrate
MRP3
  IC50: > 10 µM
MRP2; listed as Apremilast
  Inhibition of MRP2: does not inhibit
MRP2; listed as apremilast
  Inhibition of MRP2: not an inhibitor
P-glycoprotein (P-gp) [11]
  Substrate of P-gp: substrate
P-glycoprotein (P-gp) [12]
  IC50: > 50 µM
MRP4
  Inhibition of MRP4: does not inhibit
OAT1
  IC50: > 10 µM
OCT2
  Inhibition of OCT2: does not inhibit
BCRP; listed as Apremilast
  Inhibition of BCRP: does not inhibit
BCRP; listed as apremilast
  Inhibition of BCRP: not an inhibitor
[13]
  Substrate of BCRP: not a substrate
[14]
  Inhibition of MRP1: does not inhibit

## CN(Cc1nc2c(N)nc(N)nc2[nH]c1=O)c1ccc(C(=O)N[C@@H](CCC(=O)O)C(=O)O)cc1 [7-OH MTX, 7-hydroxy methotrexate]
[15]; [19]
  AUC0–t: 620 ng·h/mL
  AUC0–∞: 650 ng·h/mL
  Cmax: 32.9 ng/mL
  t1/2: 10.9 h
  tmax: 6.00 h
[15]; [20]
  AUC0–t: 430 ng·h/mL
  AUC0–∞: 460 ng·h/mL
  Cmax: 21.0 ng/mL
  t1/2: 11.9 h
  tmax: 5.98 h
[15]; [21]
  AUC0–t: 1,670 hr ng/mL
  AUC0–∞: 1,820 hr ng/mL
  Cmax: 72.8 ng/mL
  t1/2: 12.0 h
  tmax: 6.00 h
[15]; [22]
  AUC0–t: 1,220 hr ng/mL
  AUC0–∞: 1,370 hr ng/mL
  Cmax: 52.8 ng/mL
  t1/2: 14.2 h
  tmax: 6.00 h
[15]; 7-OH MTX in plasma after MTX 15 mg oral alone (Day 1), N = 6, median (range)
  tmax: 7.52 (6.00–12.00) hr
[15]; [23]
  AUC0–t: 1,170 hr ng/mL
  AUC0–∞: 1,290 hr ng/mL
  Cmax: 48.9 ng/mL
  t1/2: 12.2 h
  tmax: 9.00 h
[15]; [24]
  AUC0–t: 1,170 hr ng/mL
  AUC0–∞: 1,300 hr ng/mL
  Cmax: 45.4 ng/mL
  t1/2: 13.0 h
  tmax: 6.00 h
[15]; 7-OH MTX in plasma after MTX 20 mg oral alone (Day 1), N = 6, median (range)
  tmax: 7.54 (5.95–9.00) hr
[15]; [25]
  Intra-subject CV% of AUC0–t: 19.89%
  Intra-subject CV% of AUC0–∞: 19.34%
  Intra-subject CV% of Cmax: 17.84%
[15]; 7-OH MTX in plasma, all dose groups, N = 15, Hodges–Lehmann
  tmax median difference (“MTX + Apremilast” − “MTX”): 0.005 ^c hr
[15]; [26]
  AUC0–t ratio of geometric means (“methotrexate + apremilast”/“methotrexate”): 98.59
  AUC0–∞ ratio of geometric means (“methotrexate + apremilast”/“methotrexate”): 98.24
  Cmax ratio of geometric means (“methotrexate + apremilast”/“methotrexate”): 104.01
[15]; 7-hydroxy methotrexate, methotrexate with versus without apremilast
  90% CI for Cmax, AUC0–t and AUC0–∞ versus FDA acceptance range of 80–125%: within the acceptance range for equivalency

## CCOc1cc(C(CS(C)(=O)=O)N2C(=O)c3cccc(NC(C)=O)c3C2=O)ccc1OC1OC(C(=O)O)C(O)C(O)C1O (centres unmarked) [M12]
[16]
  AUC relative to Apremilast: approximately 1.7 fold
  Cmax relative to Apremilast: ~1.25 fold
